MC4R ag barr = MC4R agonists recruiting beta-arrestin, primary screen, cell-based, luminescence, agonist arm of biased-ligand search. Melanocortin receptor 4 (Homo sapiens), P32245. U2OS MC4R beta-arrestin complementation; percent of melanotan II response, DMSO zero. activation, % at 8.9 µM. 360,000 tested, 0.98% active. AID 540308, 2011;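 active = activation above a per-plate cutoff, the mean activation of sample wells on that plate plus 3 SD, cut at about 8% in these data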
MC4R antag cAMP = MC4R antagonists of cAMP signaling, primary screen, cell-based, TR-FRET, antagonist arm of biased-ligand search. inhibition, % at 6.5 µM. Melanocortin receptor 4 (Homo sapiens), P32245. 360,000 tested, 0.48% active. MC4R-expressing cells, MTII-stimulated cAMP, LANCE TR-FRET;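 active = inhibition above its plate's cutoff, the mean of tested wells on that plate plus 3 SD, cut at about 29% in these data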;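 note: 0% = Melanotan II alone and 100% = Melanotan II plus saturating MCL0020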
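Assay system: U2OS-MC4R stable cell line; Also added: Melanotan II; Technique: Eu-cAMP/anti-cAMP TR-FRET, emission 671 nm; Times: 30-min compound, 1-h challenge, 1-h detection, room temperature.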
SMARCA2 activ = SMARCA2 (BRM) function activators, primary screen, cell-based, luminescence, high throughput; activation, % at 9.1 µM; MG213 cells, MMTV-luciferase reporter, dexamethasone, overnight; 370,000 tested, 1% active; AID 652017, 2013; in the data active = activation above about 7.8%;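 note: 0% = vehicle wells and 100% = reference activator wells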
F508del corr = F508del CFTR correction, initial screen, CFBE line, single point; CFBE cells, YFP halide quenching; stimulated with forskolin plus potentiator P3; % fluorescence drop versus neutral controls; activity (quench increase), % at 7.58 µM; 350,000 tested, 0.36% active; AID 720511, 2013;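 active = mean added fluorescence quench of at least 8% versus neutral control, with both replicates also reaching 8%; inconclusive = only one of the mean or replicate conditions met; inactive = mean below 8% and not both replicates reaching 8%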;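 note: cells transiently co-express mutant CFTR-F508del with the halide-sensitive YFP; corrector assay measuring rescue of mutant channel to the surface after 24 h compound exposure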
U2OS cAMP counter = nonselective cAMP signaling inhibitors, parental cells, counter-screen for MC4R biased antagonist project, cell-based, TR-FRET, U2OS, forskolin, triplicate | 1,600 tested, 26% active | LANCE TR-FRET | inhibition, % at 6.5 µM | shares compounds with MC4R antag cAMP | AID 602193, 2012;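 active = mean inhibition over triplicates above the low-control well mean plus 3 SD, set per campaign, cut at about 13% in these data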;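 note: signal is single emission at 671 nm which falls as cellular cAMP rises; 0% = forskolin-stimulated wells and 100% = buffer without forskolin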
MC4R antag conf = MC4R cAMP antagonists, retest, confirmation, cell-based, TR-FRET; MC4R-expressing cells, MTII-stimulated cAMP; inhibition, % at 6.5 µM; 1,600 tested, 27% active; shares compounds with MC4R antag cAMP; in the data active = inhibition above about 29%;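 note: 0% = agonist stimulated wells alone and 100% = agonist stimulated wells plus saturating reference antagonist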
MC4R barr ag = MC4R beta-arrestin agonists, retest, confirmation, cell-based, luminescence, U2OS. U2OS MC4R beta-arrestin recruitment; scaled DMSO 0%, Melanotan II 100%. shares compounds with MC4R ag barr. activation, % at 8.9 µM. 2,400 tested, 31% active. AID 602192, 2012;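 active = mean activation across replicates above the hit cutoff set in the earlier primary screen, cut at about 8% in these data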
MOR DOR agonist = agonists of MOR-DOR heterodimerization, counter-screen for MC4R biased agonist project, cell-based, luminescence | shares compounds with MC4R ag barr | U2OS PathHunter beta-arrestin, beta-gal luminescence; percent of deltorphin B response, DMSO zero | activation, % at 9.2 µM | 2,400 tested, 5.8% active;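 active = mean activation across replicates exceeds the hit threshold derived in the earlier primary screen, cut at about 18% in these data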;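 note: 100% = deltorphin B at 0.9 µM final and 0% = DMSO alone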
Target sequence (P35372 whole entry, looked up): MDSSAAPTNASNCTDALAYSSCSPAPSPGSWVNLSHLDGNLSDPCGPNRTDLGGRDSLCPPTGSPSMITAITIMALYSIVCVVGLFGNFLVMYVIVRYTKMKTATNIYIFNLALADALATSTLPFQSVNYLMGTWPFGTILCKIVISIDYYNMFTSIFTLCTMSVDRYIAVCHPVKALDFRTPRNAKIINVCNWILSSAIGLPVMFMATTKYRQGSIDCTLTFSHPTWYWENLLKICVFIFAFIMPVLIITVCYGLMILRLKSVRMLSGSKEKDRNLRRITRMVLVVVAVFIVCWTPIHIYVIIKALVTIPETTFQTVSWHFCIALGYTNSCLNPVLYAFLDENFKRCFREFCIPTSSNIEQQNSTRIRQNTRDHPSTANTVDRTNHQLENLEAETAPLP
Target sequence (P41143 whole entry, looked up): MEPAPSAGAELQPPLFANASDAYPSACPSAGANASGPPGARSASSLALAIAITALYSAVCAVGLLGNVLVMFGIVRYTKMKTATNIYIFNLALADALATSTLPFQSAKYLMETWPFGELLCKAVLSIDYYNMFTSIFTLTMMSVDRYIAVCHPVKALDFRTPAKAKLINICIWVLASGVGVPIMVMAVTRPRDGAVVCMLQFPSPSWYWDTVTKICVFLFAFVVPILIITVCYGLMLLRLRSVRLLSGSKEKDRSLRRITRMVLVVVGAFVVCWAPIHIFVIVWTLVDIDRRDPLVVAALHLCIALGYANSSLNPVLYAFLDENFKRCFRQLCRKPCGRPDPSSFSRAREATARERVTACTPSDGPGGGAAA
SMARCA2 conf = SMARCA2 (BRM) function activators, confirmation, cell-based, luminescence, triplicate | shares compounds with SMARCA2 activ | MG213 cells, MMTV-luciferase with dexamethasone, overnight; MG213 cells expressing E1A, Rb sequestered; DMSO wells 0%, reference activator 100% | activation, % at 9.1 µM | 3,500 tested, 30% active | AID 652260, 2013;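 active = activation above its plate's cutoff, the mean activation of tested wells plus 3 SD, cut at about 7.9% in these data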
VP16 Luc act = GAL4-VP16 luciferase reporter activation, counter-screen for SMARCA2 (BRM) activator project, cell-based, pG5luc, luminescence, high throughput; activation, % at 9.1 µM; 3,500 tested, 41% active; HEK293 GAL4-VP16 pG5luc reporter; scaled: DMSO wells 0%, SAHA wells 100%; AID 686939, 2013; shares compounds with SMARCA2 activ;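 active = activation above the solvent-only control well mean plus 3 SD, averaged across control plates, cut at about 5.2% in these data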
* hit, by the source's call; ? = inconclusive; · = no result given. This is a sample that favours compounds with a hit; in the whole collection about 2.1% have one here.

SMILES | MC4R ag barr | MC4R antag cAMP | SMARCA2 activ | F508del corr | U2OS cAMP counter | MC4R antag conf | others
Cc1cc(-c2ccc(Br)s2)nc(-n2cccc2)n1 | -1 | 41* | 12* | -3 | 10 | -8 | SMARCA2 conf=-5;VP16 Luc act=4
O=C1c2ccccc2NC(c2ccccc2Br)N1CCCN1CCOCC1 (configuration not stated) | -1 | 29* | 8.1* | · | 1 | 1 | SMARCA2 conf=1;VP16 Luc act=-2
O=C(Nc1cc(Br)ccc1C(=O)NCc1cccc(O)c1)c1ccccc1 | · | · | · | 0 | · | ·
C[C@@H]1CCCCO[C@H](CN(C)C(=O)CCCN(C)C)[C@H](C)CN([C@@H](C)CO)C(=O)c2cc(NC(=O)NC3CCCCC3)ccc2O1 | · | · | · | 3 | · | ·
CN(C)CCCNC(=O)C[C@H]1C=C[C@H](NC(=O)Cc2cccnc2)[C@H](CO)O1 | · | · | · | 1 | · | ·
N=c1c2c(-c3ccccc3)c(-c3ccccc3)n(Cc3ccccc3)c2ncn1CCCn1ccnc1 | 1 | 29* | 15* | · | -2 | 35* | SMARCA2 conf=-1;VP16 Luc act=-3
CSCCC(NC(=O)c1ccc([N+](=O)[O-])cc1Cl)C(=O)OCC(=O)NC1CCCC(C)C1C (configuration not stated) | 2 | 33* | -1 | 2 | 17* | 40*
COC(=O)c1sc(-c2ccc(Cl)cc2)cc1NC(=O)/C=C/C(=O)O | 1 | 47* | 9.1* | -1 | 13* | 20 | SMARCA2 conf=0;VP16 Luc act=-1
O=Nc1c(-c2c(O)[nH]c3cc(Br)ccc23)[nH]c2ccccc12 | 14* | 62* | 3 | -2 | 5 | 56* | MC4R barr ag=0;MOR DOR agonist=3
CCOC(=O)c1cc([N+](=O)[O-])cc([N+](=O)[O-])c1Sc1ncnc2nc[nH]c12 | -3 | 58* | -1 | 4 | 47* | 47*
O=C(Nc1ccc(-c2nc3ccccc3o2)cc1)c1ccc2c(c1)OCO2 | 20* | 30* | -3 | -4 | 1 | -8 | MC4R barr ag=12*;MOR DOR agonist=7
CCOC(=O)C1CCCCN1C(=O)c1oc2c(Cl)cc(C)cc2c1C (configuration not stated) | 5 | -1 | 3 | -1 | · | ·
CCCCNc1c(-c2cccc(-c3cc(C(C)=O)cs3)c2)nc2ccc(C)cn12 | 19* | 50* | 5 | 3 | 9 | 19 | MC4R barr ag=24*;MOR DOR agonist=7
Cc1ccccc1NC(=O)COC(=O)c1ccc(S(C)(=O)=O)c([N+](=O)[O-])c1 | -2 | 47* | 16* | -1 | 33* | 51* | SMARCA2 conf=3;VP16 Luc act=3
CO[C@H]1CN(C)C(=O)c2cc(NC(=O)c3ccccc3F)ccc2OC[C@@H](C)N(CC2CCOCC2)C[C@@H]1C | · | · | · | -2 | · | ·
Cc1ccc(OCC(=O)NC(=S)Nc2ccc3c4c(cccc24)CC3)cc1 | 13* | 39* | -3 | -2 | 7 | 14 | MC4R barr ag=12*;MOR DOR agonist=3
C[C@H]1CN([C@@H](C)CO)C(=O)c2cc(NC(=O)C3CC3)ccc2O[C@@H]1CN(C)CC1CCCCC1 | · | · | · | -1 | · | ·
C[C@@H]1CN([C@H](C)CO)C(=O)c2cc(NC(=O)Cc3ccccc3)ccc2O[C@@H]1CN(C)C(=O)Nc1ccc2c(c1)OCO2 | · | · | · | 5 | · | ·
COc1cccc(C(=O)C(C#N)=C(SC)SC)c1 | 24* | 42* | -2 | -1 | 10 | 23 | MC4R barr ag=14*;MOR DOR agonist=19*
Cc1cc(O)c(C(C)C)cc1C1(c2cc(C(C)C)c(O)cc2C)OC(=O)c2ccccc21 | 19* | 31* | -5 | 2 | 6 | 29* | MC4R barr ag=8.6*;MOR DOR agonist=9
COc1ccc(S(=O)(=O)N(C)C[C@@H]2Oc3ncc(-c4ccncc4)cc3C(=O)N([C@H](C)CO)C[C@@H]2C)cc1 | · | · | · | 1 | · | ·
CNC(=O)C[C@H]1CC[C@H]2[C@H](COc3ccc(NC(=O)C(C)C)cc3C(=O)N2C)O1 | · | · | · | 0 | · | ·
O=C(Nc1nc2ccc(SC(F)F)cc2s1)c1ccc(NS(=O)(=O)c2ccc(F)c(F)c2)cc1 | 35* | 37* | -1 | ? | 2 | -3 | MC4R barr ag=34*;MOR DOR agonist=3
O=C(Oc1ccc(C(=S)N2CCOCC2)cc1)c1ccc([N+](=O)[O-])cc1[N+](=O)[O-] | -3 | 0 | 0 | 5 | · | ·
O=C(C[C@@H]1C[C@H]2c3cc(NC(=O)C4CCC4)ccc3O[C@H]2[C@@H](CO)O1)NCCc1ccccc1 | · | · | · | -1 | · | ·
SMILES | MC4R ag barr | MC4R antag cAMP | SMARCA2 activ | F508del corr | U2OS cAMP counter | MC4R antag conf | others
O=C1c2cc([N+](=O)[O-])ccc2-c2cc(Br)c(N=C(NO)C(F)(F)F)cc21 | 14* | 35* | -3 | -2 | -3 | -4 | MC4R barr ag=13*;MOR DOR agonist=6
O=C(CSc1nnc(NC(=O)Cc2ccccc2)s1)NCC1CCCO1 (configuration not stated) | 0 | -6 | -2 | -3 | · | ·
O=C(N[C@H]1CC[C@@H](CCn2cc(C3(O)CCCC3)nn2)O[C@H]1CO)C1CCCCC1 | · | · | · | 0 | · | ·
CCNC(=O)C[C@@H]1CC[C@H]2[C@@H](COc3ccc(NC(=O)C4CCOCC4)cc3C(=O)N2C)O1 | · | · | · | -3 | · | ·
O=C(CNC(=O)c1ccccc1)OCc1nc2ccccc2s1 | -4 | 37* | 14* | 0 | 17* | 16 | SMARCA2 conf=5;VP16 Luc act=6.3*
O=C(C[C@H]1CC[C@H]2[C@@H](COC[C@@H](O)CN2C(=O)Nc2ccc(F)cc2)O1)NCCc1ccccc1 | · | · | · | 2 | · | ·
CCCNC(=O)N1C[C@H](O)COC[C@H]2O[C@H](CC(=O)N3CCOCC3)CC[C@@H]21 | · | · | · | -2 | · | ·
O=C(C[C@@H]1C[C@H]2c3cc(NC(=O)Cc4ccncc4)ccc3O[C@H]2[C@@H](CO)O1)NCc1ccccn1 | · | · | · | -2 | · | ·

Screening data as filed in PubChem.
